Our source for the IC50 values is ChEMBL document CHEMBL1208685, “Synthesis, antiproliferative activity and inhibition of tubulin polymerization by anthracenone-based oxime derivatives” (Eur J Med Chem, 2010).

The subject of one test is K562. As to the kind of experiment: Cell growth inhibition of human K562 cells after 48 hrs. The format is functional, cell-based. To be noted: K562, 48 h. The essentials: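 K562 human chronic myelogenous leukemia cells cultured in Quantum 263 medium with streptomycin and penicillin G at 37 °C, 5% CO2. Seeded at 2 × 10⁵ cells/mL, exposed 48 h to compounds in DMSO/methanol 1:1 (vehicle 0.5%). Cells counted in Neubauer chamber and expressed as % of untreated control. Triplicate wells, three experiments. IC50 by nonlinear regression.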

The target of another test is Tubulin (Sus scrofa). As to the kind of experiment: Inhibition of tubulin polymerization using porcine brain microtubule protein.

SMILES strings stand for the structures.

Regarding `O=C1c2ccccc2C(=NO)c2ccccc21`, it took 3 µM to reach half-maximal inhibition with K562 (IC50). This lies in the single-digit micromolar range. Take `COc1cccc2c1C(=O)c1c(OC)cccc1C2=NO`: the midpoint of inhibition in the test on K562, the IC50, lay at 0.9 µM. Against the preceding compound, the IC50 is about 3.3-fold lower. The same measure, in the same setting: as for `O=C1c2cccc(Cl)c2/C(=N/O)c2cccc(Cl)c21`, the figure is 1.6 µM; as for `O=C1c2cccc(Cl)c2/C(=N\O)c2cccc(Cl)c21`, 1.6 µM.

In the test on K562, `O=C1c2c(Cl)cccc2C(=NO)c2cccc(Cl)c21` showed an IC50 of over 9 µM. In the case of `COc1ccc(C(=O)ON=C2c3ccccc3C(=O)c3ccccc32)cc1`, the results for the IC50 on Tubulin (Sus scrofa) and in the test with K562 were over 10 µM and 3 µM, respectively. As for `COc1cc(C(=O)ON=C2c3ccccc3C(=O)c3ccccc32)cc(OC)c1OC`, the IC50 in the test on K562 is over 12 µM.

`COc1ccc(C(=O)O/N=C2\c3cccc(Cl)c3C(=O)c3cccc(Cl)c32)cc1`: the figures for the IC50 against Tubulin (Sus scrofa) and in the test on K562 were over 10 µM and 12 µM, respectively.

Consider `COc1cc(C(=O)O/N=C2\c3cccc(Cl)c3C(=O)c3cccc(Cl)c32)cc(OC)c1OC`, for which the IC50 in the test with K562 is over 14 µM. On the same count and under the same terms, then `COc1ccc(C(=O)ON=C2c3cccc(Cl)c3C(=O)c3c(Cl)cccc32)cc1`, with over 12 µM. `COc1ccc(C(=O)ON=C2c3ccccc3C(=O)c3ccccc32)cc1O` came in with an IC50 in the test on K562 of 2 µM. On the same count and under the same terms, then `COc1cc(C(=O)ON=C2c3ccccc3C(=O)c3ccccc32)ccc1O`, with 3 µM.

`COc1ccc(S(=O)(=O)ON=C2c3ccccc3C(=O)c3ccccc32)cc1`: the IC50 was over 10 µM at Tubulin (Sus scrofa) and 3 µM with K562.

As for `COc1ccc(S(=O)(=O)O/N=C2\c3cccc(Cl)c3C(=O)c3cccc(Cl)c32)cc1`, the IC50 in the test on K562 was over 12 µM.

Regarding `O=C1c2ccccc2C(=NOCc2ccccc2)c2ccccc21`, the IC50 in the test on K562 was found to be 7 µM. Take `COc1ccc(CON=C2c3ccccc3C(=O)c3ccccc32)cc1`: the IC50 was 1.05 µM at Tubulin (Sus scrofa) and 0.37 µM with K562. As to `COc1cc(CON=C2c3ccccc3C(=O)c3ccccc32)cc(OC)c1OC`, the IC50 in the test with K562 was over 12 µM. As to `COc1ccc(CON=C2c3ccccc3C(=O)c3ccccc32)cc1O`, the IC50 is 1.43 µM against Tubulin (Sus scrofa) and 0.11 µM in the test on K562. Consider `O=C1c2ccccc2C(=NOCc2ccc(Cl)cc2)c2ccccc21`, for which half-maximal inhibition in the test on K562 (IC50) required 10 µM. Take `O=C1c2ccccc2C(=NOCc2ccc([N+](=O)[O-])cc2)c2ccccc21`: the IC50 in the test with K562 is over 11 µM.

For the compound `COc1ccc(CO/N=C2\c3cccc(Cl)c3C(=O)c3cccc(Cl)c32)cc1`, the results for the IC50 against Tubulin (Sus scrofa) and in the test on K562 were over 10 µM and over 12 µM, respectively. In turn, `COc1cc(CO/N=C2\c3cccc(Cl)c3C(=O)c3cccc(Cl)c32)cc(OC)c1OC` had an IC50 in the test on K562 of over 14 µM. Regarding `COc1ccc(CON=C2c3cccc(Cl)c3C(=O)c3c(Cl)cccc32)cc1`, the IC50 in the test on K562 is over 12 µM. Take `COc1ccc(CON=C2c3cccc(OC)c3C(=O)c3c(OC)cccc32)cc1`: the IC50 against Tubulin (Sus scrofa) was over 10 µM; in the test on K562 it was 3.4 µM.

In the case of `COc1ccc(CON=C2c3cccc(OC)c3C(=O)c3c(OC)cccc32)cc1O`, the IC50 against Tubulin (Sus scrofa) was over 10 µM; in the test with K562, 2.4 µM.
